# Assay outcomes as filed in PubChem BioAssay.
# The list is not random: actives were taken first. Their share in the collection is about 1.8%.
# GALR2 blocker: GALR2 antagonists in receptor-expressing cells, primary screen. inhibition, % at 4 µM. Galanin receptor type 2 (Homo sapiens), O43603. AID 828, 2007. antagonist mode. 140,000 tested, 0.39% active; in the data active = inhibition above about 27%;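 also: cells stimulated with galanin 1-16 at roughly its EC80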
# S1P2 antag: human S1P2 receptor antagonists, primary screen, cell-based | Sphingosine 1-phosphate receptor 2 (Homo sapiens), O95136 | cell-based S1P2 antagonist assay, inhibition at 5 uM | inhibition, % at 5 µM | 97,000 tested, 0.21% active | AID 736, 2007; in the data active = inhibition above about 45%;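 also: CRE beta-lactamase reporter cells expressing human S1P2 stimulated with S1P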
# Target sequence (O95136 whole entry, looked up): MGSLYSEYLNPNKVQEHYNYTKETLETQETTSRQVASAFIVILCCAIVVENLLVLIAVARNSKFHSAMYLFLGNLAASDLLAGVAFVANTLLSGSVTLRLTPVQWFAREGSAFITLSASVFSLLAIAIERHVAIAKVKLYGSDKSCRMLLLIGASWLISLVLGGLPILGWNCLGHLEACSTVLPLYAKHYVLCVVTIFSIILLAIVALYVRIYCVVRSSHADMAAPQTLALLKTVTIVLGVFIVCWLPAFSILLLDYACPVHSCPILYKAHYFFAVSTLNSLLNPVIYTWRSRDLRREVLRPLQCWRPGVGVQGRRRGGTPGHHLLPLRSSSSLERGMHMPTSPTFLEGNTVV
# EphB4 ephrin blk: EphB4-ephrin-B2 interaction antagonists, primary screen, biochemical, TNYL-RAW peptide probe, fluorescence polarization; EphB4 LBD / TNYL-RAW-Alexa532 peptide; Ephrin type-B receptor 4 (Homo sapiens), P54760; inhibition, % at 7 µM; 97,000 tested, 0.15% active;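 active = inhibition above the screen-wide mean inhibition plus 3 SD, cut at about 15% in these data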
# HIV Rev-RRE inh: HIV-1 Rev-RRE binding inhibitors, primary screen, biochemical, FRET, protein-RNA interaction; 97,000 tested, 0.79% active; Rev peptide-RRE RNA binding; inhibition, % at 8 µM; P05866; AID 704, 2007;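 active = inhibition above the screen-wide mean plus 3 SD, cut at about 35% in these data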
# Target sequence (P05866 whole entry, looked up): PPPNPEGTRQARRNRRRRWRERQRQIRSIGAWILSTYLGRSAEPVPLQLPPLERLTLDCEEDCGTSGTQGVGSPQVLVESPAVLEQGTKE
#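 Test system: Cy5-tagged RRE RNA duplex with fluorescein-tagged Rev peptide; Probe or stimulus: labelled Rev peptide; Schedule: 5 min preincubation and 15 min binding, 25 °C; Signal: FRET fluorescence readout; Evaluation: % inhibition from 671/540 nm acceptor-to-donor ratio, scaled between controls; Control set: DMSO and neomycin B.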
# S1P2 agonist: S1P2 receptor agonists, primary screen, cell-based | Sphingosine 1-phosphate receptor 2 (Homo sapiens), O95136 | S1P2-expressing cell line, agonist reporter read-out | activation, % at 4.5 µM | 97,000 tested, 0.46% active; in the data active = activation above about 16%
# GALR2 agonist: GALR2 receptor agonists, primary screen, cell-based | Galanin receptor type 2 (Homo sapiens), O43603 | GALR2-expressing cells, agonist activation read-out | activation, % (test concentration not listed) | 140,000 tested, 0.48% active; in the data active = activation above about 5%, passing the limit was not always enough
# Hits are given with their value; - = inactive; . = no result given; [ ] = another dose, or the depositor's remark.
SMILES,GALR2 blocker,S1P2 antag,EphB4 ephrin blk,HIV Rev-RRE inh,S1P2 agonist,GALR2 agonist
CCCCCCCNC(=O)C1CC(=O)N(C)C(=Nc2ccc(OC)cc2)S1 (centres undefined),-,.,.,.,.,-
COC(=O)/C=C/c1ccc(OC(=O)OC)c(OC(=O)OC)c1,-,.,.,.,.,-
C=CCN(CC=C)c1cnn(-c2nc3ccccc3[nH]2)c(=O)c1Cl,-,-,-,-,-,-
CCOc1cc(C2C3=C(CCCC3=O)N(CCC(=O)O)C3=C2C(=O)CCC3)ccc1OS(=O)(=O)c1ccc(C)cc1,-,.,.,.,.,-
CSc1nsc(/C=C/Nc2ccc(C)cc2)c1C#N,-,-,-,57.6,-,-
COc1ccc(CNC(=O)CCSCc2cccc(Cl)c2)c(OC)c1,-,.,.,.,.,-
O=C(Cn1cnc2c(nnn2Cc2ccc(F)cc2)c1=O)NCc1ccco1,-,-,-,-,33.2,-
CC1(C)CC(=O)C2=C(C1)OC(N)=C(C#N)C2c1cc2c(cc1[N+](=O)[O-])OCO2 (centres undefined),-,.,.,.,.,-
Nc1nsc2ccccc12,50.3,49.5,-,-,-,-
N#CC1=C(N)SC(N)=C(C#N)C1CCc1ccccc1,-,-,-,78.7,-,-
COc1ccc2[nH]c(=O)c3c(c2c1)OC(C)(C)C=C3,-,57.0,-,-,-,-
COc1ccc(/C=N/NC(=O)COc2ccc(Cl)cc2Cl)cc1Cn1nc(C)cc1C,-,.,.,.,.,-
Cc1cc([N+](=O)[O-])nn1CC(=O)N1c2ccccc2CC1C (centres undefined),-,.,.,.,.,-
CCCC(=O)Nc1ccc(N2CCN(C(=O)c3ccccc3C)CC2)cc1,33,-,-,-,-,-
COc1ccccc1C(=O)Nc1nc(-c2ccc(S(=O)(=O)N3CCOCC3)cc2)cs1,-,77,-,-,-,-
CCc1c(C)sc(NC(=O)CC#N)c1C#N,-,-,-,37.2,-,-
CCN(CC)C(=O)CNc1ccc(C(F)(F)F)cc1[N+](=O)[O-],-,.,.,.,.,-
N=C1N(/N=C/c2ccccc2)C(=Nc2ccccc2)C(=S)N1c1ccccc1,-,-,-,-,-,-
Nc1ccccc1-c1nnc(-c2ccc(-c3ccccc3)cc2)o1,-,-,-,-,20,-
CCc1c(C)nc2ncnn2c1NCCc1ccc(OC)c(OC)c1,-,-,-,-,-,-
N#Cc1cc(Br)ccc1N=C1CCCN1c1ccccc1,-,.,.,.,.,-
CC1(C)C(=O)Nc2ccccc2N1C(=O)COC(=O)c1ccc(Cl)c(S(=O)(=O)NCc2ccccc2)c1,-,-,-,-,-,-
COc1cc2c(cc1OC)C1=C(C#N)CCC(=NC(=O)c3ccc(Cl)cc3)N1CC2,-,-,-,-,55.1,-
c1ccc(-c2nnc(-c3ccccc3)o2)cc1,-,-,-,-,-,-
O=C(NNC(=O)c1ccc([N+](=O)[O-])cc1Cl)c1ccncc1,-,.,.,.,.,-
SMILES,GALR2 blocker,S1P2 antag,EphB4 ephrin blk,HIV Rev-RRE inh,S1P2 agonist,GALR2 agonist
COc1ccc(N=CC2=C(Nc3ccc(OC)cc3)c3c(C)nn(-c4ccccn4)c3CC2)cc1,-,-,25,87[fluorescence artefact?],-,-
Cc1c(O)cc2n(c1=O)-c1ccccc1C2(C)C,-,-,16,-,-,-
COC(=O)C1=CN(CCCN2CCCC2=O)C=C(C(=O)OC)C1c1ccccc1C(F)(F)F,-,-,-,-,20.0,19.6
Cn1cccc1/C=C1\SC(=S)N(NC(=O)c2cccc(Cl)c2)C1=O,-,.,.,.,.,-
CC(=O)Nc1cccc(-c2csc(Nc3cc(C)ccn3)n2)c1,-,-,-,-,-,-
CCOC(=O)C(=CNc1cccc(N)n1)C(=O)OCC,-,-,-,-,-,-
COc1cc(C(=O)Nc2sc3c(c2C(=O)NCc2ccco2)CCCC3)cc(OC)c1OC,-,-,-,-,23,-
S=C(Nc1ccc(N2CCOCC2)cc1)Nc1ccc2nc(-c3ccco3)c(-c3ccco3)nc2c1,-,-,-,104[fluorescence artefact?],-,-
N#CC1=C(N)Oc2n[nH]c(-c3cccs3)c2C1c1ccco1 (centres undefined),-,-,-,60,-,-
Cc1ccc(/C=C(\C#N)C(=O)Nc2c(C)cccc2C)s1,-,-,-,-,-,-
CN(C)c1ccc(N=Cc2nc(-c3ccccc3)oc2O)cc1,-,-,-,68.8[fluorescence artefact?],-,-
CCN1C(=O)/C(=C/C=C2/SCCN2C)SC1=S,-,-,-,129.2[fluorescence artefact?],-,-
O=C(Cn1nc([N+](=O)[O-])nc1Br)NC(c1ccccc1)c1ccccc1,-,.,.,.,.,-
CN1CC=C2C(C#N)=C(N)C(C#N)(C#N)[C@H](c3cccc(Cl)c3)C2C1 (some centres undefined),-,-,-,64,-,-
Cc1cccn2c(=O)c3cc(C(=O)NCCc4ccccc4)c(=N)n(CCCn4ccnc4)c3nc12,-,-,-,-,64,-
O=C(Nc1ccccc1C(=O)NC(Cc1ccccc1)C(=O)NC1CCCCC1)c1ccccc1 (centres undefined),-,.,.,.,.,-
COc1ccc(C2C=C(c3ccc(Cl)cc3)Nc3nc(NC(C)=O)nn32)cc1 (centres undefined),-,-,-,78,-,-
COc1ccc(C2=CC(c3ccc(Cl)cc3)n3cnnc3N2)cc1OC (centres undefined),38,.,.,.,.,-
COC(=O)Cc1ccc(NC(=S)N2CCN(c3ccc(F)cc3)CC2)cc1,-,.,.,.,.,-
CCn1c(SCC(=O)N/N=C/c2c[nH]c3ccccc23)nnc1-c1ccc(C(C)(C)C)cc1,-,.,.,.,.,-
O=C(C1=NN(c2ccccc2)C2C(=O)N(c3ccccc3)C(=O)C12)c1ccccc1 (centres undefined),-,.,.,.,.,-
Cc1cc(C)n2nc(N)c(N=Nc3ccc(Cl)cc3)c2n1,-,.,.,.,.,-
